Calls of active or inactive are those of the source.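 How the source made its calls: active means In either cell panel, a half-cytotoxic dose CC50 of 5 µM or lower marks a compound as cytotoxic; inactive means Both panels show CC50 exceeding 5 µM.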
Assay: cytotoxicity in Neuro-2A cells, dose response, cytotoxicity control for PME-1 inhibitor project, cell-based, WST-1 absorbance, serum-free and serum media (AID 588804)
Settings: Neuro-2A viability, 48 h
How it was run: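 test system = Neuro-2A murine neuroblastoma cells | read-out basis = % surviving cells and CC50 from three-parameter sigmoidal fit | control set = compound-free cells as high control, no-cell wells as low | detection = colorimetric WST-1 formazan absorbance | incubation = cells grown 36 h before dosing, 48 h compound exposure at 37 °C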

CC[C@@]1(c2ccc(Cl)cc2)C(=O)N(C(=O)OC)N1C(=O)OC
CC50 (with serum): > 10 µM (inactive)
CC50 (without serum): > 10 µM (inactive)

CC[C@@]1(c2ccc(C)cc2)C(=O)N(C(=O)OC(C)C)N1C(=O)OC(C)C
CC50 (with serum): > 10 µM (inactive)
CC50 (without serum): > 10 µM (inactive)

CCCOC(=O)N1C(=O)[C@@](CC)(c2ccc(C)cc2)N1C(=O)OCCC
CC50 (with serum): > 10 µM (inactive)
CC50 (without serum): > 10 µM (inactive)

Source: PubChem BioAssay AID588804 (The Scripps Research Institute Molecular Screening Center, 2011)
